Test results published in ChEMBL document CHEMBL1148054, “Chemical and bioactive constituents from Zanthoxylum simulans” (J Nat Prod, 1994).

Key:
Type in all cases: functional
HL-60 [1] = test: Induction of cell differentiation in human HL60 cells assessed as alpha naphthyl esterase activity at 0.0001 uM after 4 days
How it was run: (§1)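 HL-60 cells in RPMI 1640 with 5% heat-inactivated calf serum at 37° under 5% CO2. Log-phase cells diluted to 1.2×10^5 cells/ml and preincubated 18 h, then samples added in DMSO (final 0.1%, DMSO controls). Cells scored after 4 days.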

HL-60 [2] = test: Induction of cell differentiation in human HL60 cells assessed as alpha naphthyl esterase activity at 0.001 uM after 4 days; how it was run: as §1
HL-60 [3] = test: Induction of cell differentiation in human HL60 cells assessed as alpha naphthyl esterase activity at 0.01 uM after 4 days; how it was run: as §1
HL-60 [4] = test: Induction of cell differentiation in human HL60 cells assessed as alpha naphthyl esterase activity at 0.1 uM after 4 days; how it was run: as §1
HL-60 [5] = test: Induction of cell differentiation in human HL60 cells assessed as alpha naphthyl esterase activity at 1 uM after 4 days; how it was run: as §1
HL-60 [6] = test: Induction of terminal cell differentiation in human HL60 cells at 0.0001 uM after 4 days by NBT reduction assay
How it was run: (§2)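 Log-phase HL-60 cells (RPMI 1640, 5% heat-inactivated calf serum, 37°, 5% CO2) were diluted to 1.2×10^5 cells/ml, preincubated 18 h, then treated 4 days with samples in DMSO (final 0.1%; DMSO controls). 10^6 cells were mixed 1:1 with fresh PBS holding 2 mg/ml NBT and 5 μg/ml TPA, 1 h at 37°. Formazan-positive cells were counted microscopically as % NBT-positive.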

HL-60 [7] = test: Induction of terminal cell differentiation in human HL60 cells at 0.001 uM after 4 days by NBT reduction assay; how it was run: as §2
HL-60 [8] = test: Induction of terminal cell differentiation in human HL60 cells at 0.01 uM after 4 days by NBT reduction assay; how it was run: as §2
HL-60 [9] = test: Induction of terminal cell differentiation in human HL60 cells at 0.1 uM after 4 days by NBT reduction assay; how it was run: as §2
HL-60 [10] = test: Induction of terminal cell differentiation in human HL60 cells at 1 uM after 4 days by NBT reduction assay; how it was run: as §2
HL-60 [11] = test: Induction of terminal cell differentiation in human HL60 cells assessed as inhibition of [3H]thymidine incorporation at 0.1 uM after 4 days; design: scale not given: the % may be the effect or the level left
How it was run: (§3)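 HL-60 cells were kept in RPMI 1640 with 5% heat-inactivated calf serum and penicillin/streptomycin at 37° under 5% CO2. Log-phase cells were diluted to 1.2×10^5 cells/ml and preincubated 18 h. Samples were added in DMSO (final 0.1%; vehicle controls matched) for 4 days. Aliquots then got 0.5 μCi/ml [3H]thymidine for 16 h more, were harvested and scintillation-counted. % incorporation per 10^6 cells = sample DPM / DMSO-control DPM.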

HL-60 [12] = test: Induction of terminal cell differentiation in human HL60 cells assessed as inhibition of [3H]thymidine incorporation at 0.01 uM after 4 days; design: scale not given: the % may be the effect or the level left; how it was run: as §3
HL-60 [13] = test: Induction of terminal cell differentiation in human HL60 cells assessed as inhibition of [3H]thymidine incorporation at 0.001 uM after 4 days; design: scale not given: the % may be the effect or the level left; how it was run: as §3
HL-60 [14] = test: Induction of terminal cell differentiation in human HL60 cells assessed as inhibition of [3H]thymidine incorporation at 0.0001 uM after 4 days; design: scale not given: the % may be the effect or the level left
How it was run: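 After 4-day sample treatment, 100 μl of HL-60 cells pulsed with 0.5 μCi/ml [3H]thymidine (65 Ci/mmol) for 16 h. Cells harvested and counted by liquid scintillation. Incorporation per 10^6 cells given as sample DPM divided by DMSO-control DPM.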

HL-60 [15] = test: Induction of terminal cell differentiation in human HL60 cells assessed as inhibition of [3H]thymidine incorporation at 1 uM after 4 days; design: scale not given: the % may be the effect or the level left; how it was run: as §3
HL-60 [16] = test: Induction of terminal cell differentiation in human HL60 cells assessed as naphthol AS-D chloroacetate esterase activity at 1 uM after 4 days
How it was run: (§4)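 HL-60 cells were grown in RPMI 1640 with 5% heat-inactivated calf serum at 37°, 5% CO2. They were diluted to 1.2×10^5 cells/ml, preincubated 18 h, then exposed 4 days to DMSO-dissolved samples (final DMSO 0.1%, matched vehicle controls). Specific esterase (naphthol AS-D chloroacetate) was scored cytochemically with a commercial kit as the percentage of differentiated cells.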

HL-60 [17] = test: Induction of terminal cell differentiation in human HL60 cells assessed as naphthol AS-D chloroacetate esterase activity at 0.1 uM after 4 days; how it was run: as §4
HL-60 [18] = test: Induction of terminal cell differentiation in human HL60 cells assessed as naphthol AS-D chloroacetate esterase activity at 0.01 uM after 4 days; how it was run: as §4
HL-60 [19] = test: Induction of terminal cell differentiation in human HL60 cells assessed as naphthol AS-D chloroacetate esterase activity at 0.001 uM after 4 days; how it was run: as §4
HL-60 [20] = test: Induction of terminal cell differentiation in human HL60 cells assessed as naphthol AS-D chloroacetate esterase activity at 0.0001 uM after 4 days; how it was run: as §4
HL-60 [21] = test: Induction of terminal cell differentiation in human HL60 cells assessed as cell viability at 1 uM by trypan blue exclusion method; conditions: read-out: Activity
How it was run: (§5)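 HL-60 cells preincubated 18 h at 1.2×10^5 cells/ml, then exposed 4 days to samples in DMSO (final 0.1%). Viability by trypan blue exclusion: viable/(viable+dead)×100. Cell counts also taken after 4 days.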

HL-60 [22] = test: Induction of terminal cell differentiation in human HL60 cells assessed as cell viability at 0.1 uM by trypan blue exclusion method; conditions: read-out: Activity; how it was run: as §5
HL-60 [23] = test: Induction of terminal cell differentiation in human HL60 cells assessed as cell viability at 0.01 uM by trypan blue exclusion method; conditions: read-out: Activity; how it was run: as §5
HL-60 [24] = test: Induction of terminal cell differentiation in human HL60 cells assessed as cell viability at 0.001 uM by trypan blue exclusion method; conditions: read-out: Activity; how it was run: as §5
HL-60 [25] = test: Induction of terminal cell differentiation in human HL60 cells assessed as cell viability at 0.0001 uM by trypan blue exclusion method; conditions: read-out: Activity; how it was run: as §5

Compound `C=C1/C(=C\C=C2/CCC[C@]3(C)[C@@H]([C@H](C)CCCC(C)(C)O)CC[C@@H]23)C[C@@H](O)C[C@@H]1O` [CALCITRIOL] has an Activity (HL-60 [1]) of 2.5%, an Activity (HL-60 [2]) of 14% and an Activity (HL-60 [3]) of 68%. The Activity (HL-60 [4]) was 90.1%, the Activity (HL-60 [5]) was 95.3% and the Activity (HL-60 [6]) was 8.8%. It also gave an Activity (HL-60 [7]) of 28.5%, an Activity (HL-60 [8]) of 73.3% and an Activity (HL-60 [9]) of 80%. The Activity (HL-60 [10]) was 90.5%, the Activity (HL-60 [11]) was 92% and the Activity (HL-60 [12]) was 58.3%. It also gave an Activity (HL-60 [13]) of 32.3%, an Activity (HL-60 [14]) of 6% and an Activity (HL-60 [15]) of 95.3%. It also gave an Activity (HL-60 [16]) of 2%, an Activity (HL-60 [17]) of 2% and an Activity (HL-60 [18]) of 4%. For the same compound, the Activity (HL-60 [19]) was 4.6%, the Activity (HL-60 [20]) was 5% and the viability at 1 µM (HL-60 [21]) was 92%. It also gave a viability at 0.1 µM (HL-60 [22]) of 95%, a viability at 0.01 µM (HL-60 [23]) of 97% and a viability at 0.001 µM (HL-60 [24]) of 99%. The viability at 0.0001 µM (HL-60 [25]) was 98%.
